Measurements: ChEMBL document CHEMBL4680097 (J Med Chem, 2016)
Calls of active or inactive are those of the source. The rule behind the calls is not given here.

Key:
Histone deacetylase 2 [1] = target: T1, Histone deacetylase 2 (Homo sapiens, UniProt Q92769); test: Inhibition of recombinant HDAC2 (unknown origin) at 250 nM incubated for 15 mins before substrate addition and measured after 30 to 45 mins by HDAC-Glo substrate
How it was run: (§1)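 HDAC isoforms captured from HeLa cell lysate with plate-bound isoform-specific antibodies (lysate 100 µg/mL for HDAC1/2, 1 mg/mL for HDAC3/6); inhibitor in DMSO preincubated 15 min at room temperature, then HDAC-Glo substrate/developer 30–45 min; luminescence, background-corrected against no-antibody wells; % activity vs DMSO control; at least two independent trials, mean ± standard error. Concentrations are final.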

HCT-116 = test: Growth inhibition of human HCT-116 cells incubated for 96 hrs by MTS assay; type: functional
[2] = system: Panel NCI-60 (60 carcinoma cell lines); test: Growth inhibition of human NCI-60 cells assessed as cell growth at 10 uM; type: functional; conditions: read-out: Activity
How it was run: (§2)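 NCI-60 human tumour cell line panel; initial single-dose screen at 10 μM, growth inhibition reported per cell line.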

Histone deacetylase 1 [3] = target: T2, Histone deacetylase 1 (Homo sapiens, UniProt Q13547); test: Inhibition of recombinant HDAC1 (unknown origin) at 250 nM incubated for 15 mins before substrate addition and measured after 30 to 45 mins by HDAC-Glo substrate; how it was run: as §1
T2 sequence (Q13547 whole entry): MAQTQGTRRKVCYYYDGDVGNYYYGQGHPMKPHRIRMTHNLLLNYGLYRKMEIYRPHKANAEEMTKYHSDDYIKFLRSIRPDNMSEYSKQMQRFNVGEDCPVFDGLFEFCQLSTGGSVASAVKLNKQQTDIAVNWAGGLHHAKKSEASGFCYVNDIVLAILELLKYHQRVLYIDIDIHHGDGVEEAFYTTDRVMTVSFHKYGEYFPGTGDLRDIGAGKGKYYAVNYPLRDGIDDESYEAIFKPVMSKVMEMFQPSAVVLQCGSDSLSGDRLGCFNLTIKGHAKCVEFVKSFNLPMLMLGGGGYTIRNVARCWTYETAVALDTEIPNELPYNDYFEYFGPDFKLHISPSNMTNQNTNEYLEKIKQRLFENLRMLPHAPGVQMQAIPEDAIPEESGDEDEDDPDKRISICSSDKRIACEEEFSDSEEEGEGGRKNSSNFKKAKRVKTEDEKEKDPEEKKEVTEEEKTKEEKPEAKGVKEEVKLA

[4] = target: T3, Histone deacetylase (Homo sapiens) (UniProt Q13547+O15379+Q9UBN7+Q92769+Q9UQL6+Q8WUI4+Q9BY41+Q96DB2+P56524+Q9UKV0+Q969S8); test: Inhibition of HDAC in human HCT-116 cells assessed increase in global histone H3 lysine 9 acetylation at 10 nM incubated for 24 hrs by Western blot analysis; type: cell-based
How it was run: (§3)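 HCT116 cells exposed 24 h at 10 nM, 100 nM or 1 μM; global histone H3 lysine 9 acetylation detected by Western blot.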

Histone deacetylase 3 [5] = target: T4, Histone deacetylase 3 (Homo sapiens, UniProt O15379); test: Inhibition of recombinant HDAC3 (unknown origin) at 250 nM incubated for 15 mins before substrate addition and measured after 30 to 45 mins by HDAC-Glo substrate; how it was run: as §1
T4 sequence (O15379 whole entry): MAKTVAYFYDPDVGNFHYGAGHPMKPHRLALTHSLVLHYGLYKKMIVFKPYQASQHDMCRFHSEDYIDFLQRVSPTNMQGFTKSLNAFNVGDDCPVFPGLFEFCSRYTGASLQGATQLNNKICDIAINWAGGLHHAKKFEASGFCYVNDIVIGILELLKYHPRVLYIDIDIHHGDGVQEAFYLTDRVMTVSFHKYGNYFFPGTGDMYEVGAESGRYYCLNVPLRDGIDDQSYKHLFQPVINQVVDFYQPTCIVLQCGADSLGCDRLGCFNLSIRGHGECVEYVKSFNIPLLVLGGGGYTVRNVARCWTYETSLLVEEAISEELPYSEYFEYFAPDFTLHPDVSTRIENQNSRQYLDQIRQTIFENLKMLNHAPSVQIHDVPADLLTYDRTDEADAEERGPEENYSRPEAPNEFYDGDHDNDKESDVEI

[6] = target: T3, Histone deacetylase (Homo sapiens); test: Inhibition of HDAC in human HCT-116 cells assessed increase in global histone H3 lysine 9 acetylation at 100 nM incubated for 24 hrs by Western blot analysis; type: cell-based; how it was run: as §3
[7] = system: Panel NCI-60 (60 carcinoma cell lines); test: Growth inhibition of human NCI-60 cells at 10 uM; type: functional; conditions: read-out: GI; how it was run: as §2
Histone deacetylase 2 [8] = target: T1, Histone deacetylase 2; test: Inhibition of recombinant HDAC2 (unknown origin)incubated for 15 mins before substrate addition and measured after 30 to 45 mins by HDAC-Glo substrate; how it was run: as §1
Histone deacetylase 1 [9] = target: T2, Histone deacetylase 1; test: Inhibition of recombinant HDAC1 (unknown origin) incubated for 15 mins before substrate addition and measured after 30 to 45 mins by HDAC-Glo substrate; how it was run: as §1
Homo sapiens [10] = species: Homo sapiens; test: Selectivity index, ratio of IC50 for recombinant HDAC6 (unknown origin) to IC50 for recombinant HDAC3 (unknown origin)
Histone deacetylase 3 [11] = target: T4, Histone deacetylase 3; test: Inhibition of recombinant HDAC3 (unknown origin)incubated for 15 mins before substrate addition and measured after 30 to 45 mins by HDAC-Glo substrate; how it was run: as §1
Homo sapiens [12] = species: Homo sapiens; test: Selectivity index, ratio of IC50 for recombinant HDAC6 (unknown origin) to IC50 for recombinant HDAC2 (unknown origin)
Homo sapiens [13] = species: Homo sapiens; test: Selectivity index, ratio of IC50 for recombinant HDAC6 (unknown origin) to IC50 for recombinant HDAC1 (unknown origin)
Histone deacetylase 2 [14] = target: T1, Histone deacetylase 2; test: Inhibition of recombinant HDAC2 (unknown origin) at 1 uM incubated for 15 mins before substrate addition and measured after 30 to 45 mins by HDAC-Glo substrate; how it was run: as §1
Histone deacetylase 1 [15] = target: T2, Histone deacetylase 1; test: Inhibition of recombinant HDAC1 (unknown origin) at 1 uM incubated for 15 mins before substrate addition and measured after 30 to 45 mins by HDAC-Glo substrate; how it was run: as §1
Histone deacetylase 3 [16] = target: T4, Histone deacetylase 3; test: Inhibition of recombinant HDAC3 (unknown origin) at 1 uM incubated for 15 mins before substrate addition and measured after 30 to 45 mins by HDAC-Glo substrate; how it was run: as §1
Histone deacetylase 2 [17] = target: T1, Histone deacetylase 2; test: Inhibition of recombinant HDAC2 (unknown origin) at 2 uM incubated for 15 mins before substrate addition and measured after 30 to 45 mins by HDAC-Glo substrate; how it was run: as §1
Histone deacetylase 3 [18] = target: T4, Histone deacetylase 3; test: Inhibition of recombinant HDAC3 (unknown origin) at 2 uM incubated for 15 mins before substrate addition and measured after 30 to 45 mins by HDAC-Glo substrate; how it was run: as §1
Histone deacetylase 1 [19] = target: T2, Histone deacetylase 1; test: Inhibition of recombinant HDAC1 (unknown origin) at 2 uM incubated for 15 mins before substrate addition and measured after 30 to 45 mins by HDAC-Glo substrate; how it was run: as §1

T1 sequence (Q92769 whole entry, canonical isoform): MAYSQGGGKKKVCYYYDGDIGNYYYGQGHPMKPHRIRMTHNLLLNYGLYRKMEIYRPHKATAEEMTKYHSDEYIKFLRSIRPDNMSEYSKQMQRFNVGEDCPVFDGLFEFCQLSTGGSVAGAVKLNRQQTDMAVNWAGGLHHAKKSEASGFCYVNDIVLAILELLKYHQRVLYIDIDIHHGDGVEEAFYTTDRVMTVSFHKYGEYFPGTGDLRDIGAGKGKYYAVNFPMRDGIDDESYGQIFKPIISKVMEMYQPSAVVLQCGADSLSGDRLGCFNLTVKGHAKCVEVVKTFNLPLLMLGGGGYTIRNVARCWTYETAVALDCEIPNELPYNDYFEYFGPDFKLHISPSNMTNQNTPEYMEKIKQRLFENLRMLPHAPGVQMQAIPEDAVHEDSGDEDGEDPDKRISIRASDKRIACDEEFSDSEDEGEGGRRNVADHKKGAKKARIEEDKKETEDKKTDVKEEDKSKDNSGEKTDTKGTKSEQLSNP

| inhibition (Histone deacetylase 2 [1]) | GI50 (HCT-116) [nM] | inhibition (Histone deacetylase 1 [3]) | Increase in histone H3K9 acetylation (qualitative call) [4] | inhibition (Histone deacetylase 3 [5]) | inhibition [6] | SMILES | growth at 10 µM [2] [%] | inhibition of growth at 10 µM [7] [%] | also measured |
| --- | --- | --- | --- | --- | --- | --- | --- | --- | --- |
| inactive | > 5000 | inactive | Active | inactive |  | CCCCCCCC(=O)SCC/C=C/[C@@H]1CC(=O)NCc2cccc(n2)CN(Cc2ccccc2)CC(=O)N[C@@H](C(C)C)C(=O)O1 | -4.39 |  |  |
|  | 800 |  |  |  | Active | CCCCCCCC(=O)SCC/C=C/[C@@H]1CC(=O)NCc2cccc(n2)CN(C)CC(=O)N[C@@H](C(C)C)C(=O)O1 | 40.8 | 60 |  |
|  | 3200 |  | Active |  |  | CCCCCCCC(=O)SCC/C=C/[C@@H]1CC(=O)NCc2cccc(n2)CN(Cc2ccc(C(F)(F)F)cc2)CC(=O)N[C@@H](C(C)C)C(=O)O1 | 0.43 |  | inhibition (Histone deacetylase 2 [14]): inactive; inhibition (Histone deacetylase 1 [15]): inactive; inhibition (Histone deacetylase 3 [16]): inactive |
|  | 750 |  |  |  | Active | CCCCCCCC(=O)SCC/C=C/[C@@H]1CC(=O)NCCOCCOCC(=O)N[C@@H](C(C)C)C(=O)O1 | 38.6 | 60 | inhibition (Histone deacetylase 2 [17]): Active; inhibition (Histone deacetylase 3 [18]): Active; inhibition (Histone deacetylase 1 [19]): Active |
|  | > 5000 |  |  |  | inactive | CCCCCCCC(=O)SCC/C=C/[C@@H]1CC(=O)NCc2cccc(n2)CN(Cc2cccc3ccccc23)CC(=O)N[C@@H](C(C)C)C(=O)O1 | 34.9 |  | inhibition (Histone deacetylase 2 [17]): Active; inhibition (Histone deacetylase 3 [18]): Active; inhibition (Histone deacetylase 1 [19]): Active |

Second part, the molecule before the results:

| SMILES | inhibition (Histone deacetylase 2 [1]) | GI50 (HCT-116) [nM] | inhibition (Histone deacetylase 1 [3]) | Increase in histone H3K9 acetylation (qualitative call) [4] | inhibition (Histone deacetylase 3 [5]) | inhibition [6] | growth at 10 µM [2] [%] | inhibition of growth at 10 µM [7] [%] | also measured |
| --- | --- | --- | --- | --- | --- | --- | --- | --- | --- |
| CCCCCCCC(=O)SCC/C=C/[C@@H]1CC(=O)NCc2nc(cs2)C2=N[C@@](C)(CS2)C(=O)N[C@@H](C(C)C)C(=O)O1 [LARGAZOLE] |  | 65 |  | Active |  |  |  | 60 | IC50 (Histone deacetylase 2 [8]): 64 nM; IC50 (Histone deacetylase 1 [9]): 61 nM |
| CCCCCCCC(=O)SCC/C=C/[C@@H]1CC(=O)NCc2cccc(n2)CN(Cc2ccc(OC)cc2)CC(=O)N[C@@H](C(C)C)C(=O)O1 | inactive | 4250 | inactive | Active | inactive |  | 5.41 |  |  |
| CCCCCCCC(=O)SCC/C=C/[C@@H]1CC(=O)NCc2cccc(n2)-c2cccc(n2)C(=O)N[C@@H](C(C)C)C(=O)O1 | Active | 75 | Active | Active | Active |  | -16.2 |  | Ratio IC50 (Homo sapiens [10]): 481; IC50 (Histone deacetylase 2 [8]): 28 nM; IC50 (Histone deacetylase 3 [11]): 27 nM; IC50 (Histone deacetylase 1 [9]): 21 nM; Ratio IC50 (Homo sapiens [12]): 464; Ratio IC50 (Homo sapiens [13]): 619 |
| CCCCCCCC(=O)SCC/C=C/[C@@H]1CC(=O)NCc2cccc(n2)CN(Cc2ccc(Cl)cc2)CC(=O)N[C@@H](C(C)C)C(=O)O1 | inactive | 2670 | inactive | Active | inactive |  | 1.42 |  |  |
